Laboratory results reported in ChEMBL document CHEMBL4007444, “Development of New Benzenesulfonamides As Potent and Selective Nav1.7 Inhibitors for the Treatment of Pain” (J Med Chem, 2017).
Calls of active or inactive are those of the source. The calls are words filed in the database; no cut-off is given here.

Tests used:
[1] = target: T1, Sodium channel protein type 9 subunit alpha (Homo sapiens, UniProt Q15858); experiment: Inhibition of recombinant human Nav1.7 expressed in HEK293 cells assessed as reduction in peak inward current at -60 mV holding potential measured after 600 secs by IonWorks Barracuda patch-clamp assay; assay type: cell-based
Summary of the method: (§1)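 HEK293 cells expressing the channel, measured by population patch clamp on IonWorks Barracuda. Internal: K-gluconate/KCl, pH 7.2. Compound incubated 600 s between pre- and post-compound reads. Nav1.7: held at -60 mV, 300 ms at -100 mV, then 20 ms test pulse to -20 mV. Nav1.5: held at -40/-50 mV, 300 ms at -100 mV, then step to -10 mV to inactivate.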

[2] = target: Sodium channel protein type 5 subunit alpha (Homo sapiens, UniProt Q14524); experiment: Inhibition of recombinant human Nav1.5 expressed in HEK293 cells assessed as reduction in peak inward current at -50 mV holding potential measured after 600 secs by IonWorks Barracuda patch-clamp assay; assay type: cell-based
Summary of the method: as §1, with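 “Barracuda. External solution (mM): 137 NaCl, 4 KCl, 1 MgCl2, 1.8 CaCl2, 10 HEPES, 10 glucose, pH 7.4.” for “Barracuda.”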

[3] = target: Cytochrome P450 3A4 (Homo sapiens, UniProt P08684); experiment: Inhibition of human CYP3A4 assessed as inhibition of dealkylation
[4] = target: T1, Sodium channel protein type 9 subunit alpha; experiment: Inhibition of recombinant human Nav1.7 expressed in HEK293 cells assessed as reduction in peak inward current at -70 mV holding potential measured after 600 secs by manual patch clamp electrophysiology assay; assay type: cell-based
Summary of the method: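 Whole-cell manual patch clamp of HEK293 cells stably expressing recombinant human Nav1.7, held at -70 mV (partially inactivated state). The pipette solution (mM) was 50 CsCl, 90 CsF, 10 NaF, 2 MgCl₂, 10 EGTA and 10 HEPES, pH 7.2, with electrodes of 1-4 MOhm. Percent inhibition of peak inward current was calculated, and IC50 came from a Hill fit to averaged percent inhibition (mean ± S.E.M.).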

[5] = target: T2, Sodium channel protein type 9 subunit alpha (Mus musculus, UniProt Q62205); experiment: Inhibition of recombinant mouse Nav1.7 expressed in HEK293 cells assessed as reduction in peak inward current at -70 mV holding potential measured after 600 secs by manual patch clamp electrophysiology assay; assay type: cell-based
Summary of the method: (§2)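 Whole-cell manual patch clamp of HEK293 cells stably expressing recombinant Nav1.7, holding potential -70 mV (partially inactivated state). Pipette solution (mM): 50 CsCl, 90 CsF, 10 NaF, 2 MgCl2, 10 EGTA, 10 HEPES, pH 7.2; electrode resistance 1-4 MOhm. Percent inhibition of peak inward current; IC50 from a Hill fit to the averaged data; mean ± SEM.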

[6] = Apparent permeability of the compound at pH 5.5 by PAMPA assay; assay type: physicochemical
[7] = Apparent permeability of the compound at pH 7.4 by PAMPA assay; assay type: physicochemical
[8] = Fraction unbound in CD-1 mouse plasma; assay type: ADME, cell-free
[9] = Plasma concentration in CD-1 mouse at 30 mg/kg, po measured 75 mins post dosage; assay type: ADME, organism-based
[10] = tested on: Plasma; experiment: Free plasma concentration in CD-1 mouse at 30 mg/kg, po measured 75 mins post dosage; assay type: ADME, organism-based; conditions: in vivo, 1.25 h
[11] = Drug uptake in CD-1 mouse DRG neurons at 30 mg/kg, po measured 75 mins post dosage; assay type: ADME, organism-based, DRG neuron; conditions: read-out: Drug uptake
[12] = tested on: Mus musculus; experiment: Antinociceptive activity in CD-1 mouse assessed as reduction in formalin-stimulated paw flinching at 30 mg/kg, po administered 30 mins prior to formalin challenge measured up to 45 mins; assay type: functional, organism-based
Summary of the method: (§3)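 Male CD1 mice, oral dosing (10 mL/kg) of compound or vehicle before formalin; 20 μL of 5% formalin (w/v in saline) injected SC into the dorsal right hind paw, which carried a glued metal band, after 60 min acclimation in an individual chamber. Flinching counted automatically for 45 min: phase I is the first 5 min, phase II is 15-45 min. Mean ± SEM, n=10-14/group, ANOVA with Dunnett's test.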

[13] = tested on: Mus musculus; experiment: Antinociceptive activity in CD-1 mouse assessed as reduction in formalin-stimulated paw flinching at 60 mg/kg, po administered 30 mins prior to formalin challenge measured up to 5 mins; assay type: functional, organism-based; summary of the method: as §3
[14] = tested on: Mus musculus; experiment: Antinociceptive activity in CD-1 mouse assessed as reduction in formalin-stimulated paw flinching at 60 mg/kg, po administered 30 mins prior to formalin challenge measured up to 45 mins; assay type: functional, organism-based; summary of the method: as §3
[15] = tested on: Plasma; experiment: Free plasma concentration in CD-1 mouse at 60 mg/kg, po measured 60 mins post dosage; conditions: in vivo, 1 h
[16] = target: Sodium channel protein type 9 subunit alpha (Rattus norvegicus, UniProt O08562); experiment: Inhibition of rat Nav1.7 assessed as reduction in peak inward current at -70 mV holding potential measured after 600 secs by manual patch clamp electrophysiology assay; summary of the method: as §2
[17] = target: T2, Sodium channel protein type 9 subunit alpha; experiment: Inhibition of Nav1.7 in C57BL/6 mouse DRG neurons assessed as reduction in native TTX-S current amplitude by manual patch clamp electrophysiology assay
[18] = tested on: Mus musculus; experiment: Antinociceptive activity in CD-1 mouse assessed as reduction in formalin-stimulated paw flinching at 100 mg/kg, po administered 30 mins prior to formalin challenge measured up to 45 mins; assay type: functional, organism-based; summary of the method: as §3
[19] = tested on: Plasma; experiment: Free plasma concentration in CD-1 mouse at 100 mg/kg, po measured 60 mins post dosage; conditions: in vivo, 1 h
[20] = target: T1, Sodium channel protein type 9 subunit alpha; experiment: Inhibition of recombinant human Nav1.7 expressed in HEK293 cells assessed as reduction in peak inward current at -120 mV holding potential by manual whole-cell patch-clamp assay
[21] = tested on: Mus musculus; experiment: Antinociceptive activity in CD-1 mouse assessed as reduction in formalin-stimulated paw flinching at 100 mg/kg, po administered prior to formalin challenge measured up to 5 mins

T2 sequence (Q62205 whole entry): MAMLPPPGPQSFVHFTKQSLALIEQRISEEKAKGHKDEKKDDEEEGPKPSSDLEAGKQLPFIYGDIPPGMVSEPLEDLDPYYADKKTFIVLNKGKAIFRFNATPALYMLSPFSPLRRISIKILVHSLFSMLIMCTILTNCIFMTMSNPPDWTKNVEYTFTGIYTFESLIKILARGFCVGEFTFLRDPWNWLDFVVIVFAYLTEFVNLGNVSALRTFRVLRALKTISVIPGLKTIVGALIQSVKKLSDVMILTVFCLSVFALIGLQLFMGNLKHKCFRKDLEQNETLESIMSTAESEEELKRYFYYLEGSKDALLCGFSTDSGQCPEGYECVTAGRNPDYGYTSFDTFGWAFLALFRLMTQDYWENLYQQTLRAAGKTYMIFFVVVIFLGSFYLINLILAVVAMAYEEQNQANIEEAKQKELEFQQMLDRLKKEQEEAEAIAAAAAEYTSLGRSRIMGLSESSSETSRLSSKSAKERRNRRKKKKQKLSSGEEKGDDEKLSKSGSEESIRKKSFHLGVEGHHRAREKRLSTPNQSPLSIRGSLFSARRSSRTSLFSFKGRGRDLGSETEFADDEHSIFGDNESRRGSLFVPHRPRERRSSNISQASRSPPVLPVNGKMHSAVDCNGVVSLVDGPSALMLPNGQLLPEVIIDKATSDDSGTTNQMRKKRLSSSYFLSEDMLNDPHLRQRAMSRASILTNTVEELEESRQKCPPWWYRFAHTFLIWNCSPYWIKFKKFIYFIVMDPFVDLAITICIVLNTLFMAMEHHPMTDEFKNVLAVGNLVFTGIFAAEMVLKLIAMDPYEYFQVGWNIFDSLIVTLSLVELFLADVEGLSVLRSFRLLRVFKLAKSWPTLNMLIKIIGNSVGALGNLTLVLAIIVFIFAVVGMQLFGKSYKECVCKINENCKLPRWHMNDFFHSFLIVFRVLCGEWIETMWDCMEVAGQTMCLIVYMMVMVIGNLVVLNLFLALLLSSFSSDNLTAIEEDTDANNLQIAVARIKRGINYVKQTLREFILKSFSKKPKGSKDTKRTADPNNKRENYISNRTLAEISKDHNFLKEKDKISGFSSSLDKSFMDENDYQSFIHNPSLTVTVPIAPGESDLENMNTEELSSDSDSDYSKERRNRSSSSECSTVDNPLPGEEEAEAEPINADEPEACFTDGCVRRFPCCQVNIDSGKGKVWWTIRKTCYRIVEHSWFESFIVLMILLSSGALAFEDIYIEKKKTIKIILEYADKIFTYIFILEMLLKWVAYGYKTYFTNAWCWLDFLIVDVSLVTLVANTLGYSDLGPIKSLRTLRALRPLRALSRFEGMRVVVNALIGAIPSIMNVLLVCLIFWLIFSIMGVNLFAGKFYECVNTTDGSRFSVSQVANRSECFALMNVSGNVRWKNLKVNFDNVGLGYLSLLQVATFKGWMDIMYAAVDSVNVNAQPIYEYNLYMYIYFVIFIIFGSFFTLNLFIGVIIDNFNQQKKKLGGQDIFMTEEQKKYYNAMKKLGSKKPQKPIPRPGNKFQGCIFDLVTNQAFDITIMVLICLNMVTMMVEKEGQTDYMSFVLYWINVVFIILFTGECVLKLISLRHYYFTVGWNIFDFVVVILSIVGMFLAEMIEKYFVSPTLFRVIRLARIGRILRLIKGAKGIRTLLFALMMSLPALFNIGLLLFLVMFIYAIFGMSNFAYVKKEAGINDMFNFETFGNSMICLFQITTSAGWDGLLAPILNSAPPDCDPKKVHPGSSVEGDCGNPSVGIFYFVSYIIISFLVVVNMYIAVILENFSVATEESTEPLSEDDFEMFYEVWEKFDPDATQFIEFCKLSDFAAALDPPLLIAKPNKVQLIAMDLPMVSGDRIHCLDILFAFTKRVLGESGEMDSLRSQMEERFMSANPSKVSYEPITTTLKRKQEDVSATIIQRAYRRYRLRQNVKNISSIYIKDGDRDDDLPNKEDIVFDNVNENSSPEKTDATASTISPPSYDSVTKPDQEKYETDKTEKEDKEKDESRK
T1 sequence (Q15858 whole entry): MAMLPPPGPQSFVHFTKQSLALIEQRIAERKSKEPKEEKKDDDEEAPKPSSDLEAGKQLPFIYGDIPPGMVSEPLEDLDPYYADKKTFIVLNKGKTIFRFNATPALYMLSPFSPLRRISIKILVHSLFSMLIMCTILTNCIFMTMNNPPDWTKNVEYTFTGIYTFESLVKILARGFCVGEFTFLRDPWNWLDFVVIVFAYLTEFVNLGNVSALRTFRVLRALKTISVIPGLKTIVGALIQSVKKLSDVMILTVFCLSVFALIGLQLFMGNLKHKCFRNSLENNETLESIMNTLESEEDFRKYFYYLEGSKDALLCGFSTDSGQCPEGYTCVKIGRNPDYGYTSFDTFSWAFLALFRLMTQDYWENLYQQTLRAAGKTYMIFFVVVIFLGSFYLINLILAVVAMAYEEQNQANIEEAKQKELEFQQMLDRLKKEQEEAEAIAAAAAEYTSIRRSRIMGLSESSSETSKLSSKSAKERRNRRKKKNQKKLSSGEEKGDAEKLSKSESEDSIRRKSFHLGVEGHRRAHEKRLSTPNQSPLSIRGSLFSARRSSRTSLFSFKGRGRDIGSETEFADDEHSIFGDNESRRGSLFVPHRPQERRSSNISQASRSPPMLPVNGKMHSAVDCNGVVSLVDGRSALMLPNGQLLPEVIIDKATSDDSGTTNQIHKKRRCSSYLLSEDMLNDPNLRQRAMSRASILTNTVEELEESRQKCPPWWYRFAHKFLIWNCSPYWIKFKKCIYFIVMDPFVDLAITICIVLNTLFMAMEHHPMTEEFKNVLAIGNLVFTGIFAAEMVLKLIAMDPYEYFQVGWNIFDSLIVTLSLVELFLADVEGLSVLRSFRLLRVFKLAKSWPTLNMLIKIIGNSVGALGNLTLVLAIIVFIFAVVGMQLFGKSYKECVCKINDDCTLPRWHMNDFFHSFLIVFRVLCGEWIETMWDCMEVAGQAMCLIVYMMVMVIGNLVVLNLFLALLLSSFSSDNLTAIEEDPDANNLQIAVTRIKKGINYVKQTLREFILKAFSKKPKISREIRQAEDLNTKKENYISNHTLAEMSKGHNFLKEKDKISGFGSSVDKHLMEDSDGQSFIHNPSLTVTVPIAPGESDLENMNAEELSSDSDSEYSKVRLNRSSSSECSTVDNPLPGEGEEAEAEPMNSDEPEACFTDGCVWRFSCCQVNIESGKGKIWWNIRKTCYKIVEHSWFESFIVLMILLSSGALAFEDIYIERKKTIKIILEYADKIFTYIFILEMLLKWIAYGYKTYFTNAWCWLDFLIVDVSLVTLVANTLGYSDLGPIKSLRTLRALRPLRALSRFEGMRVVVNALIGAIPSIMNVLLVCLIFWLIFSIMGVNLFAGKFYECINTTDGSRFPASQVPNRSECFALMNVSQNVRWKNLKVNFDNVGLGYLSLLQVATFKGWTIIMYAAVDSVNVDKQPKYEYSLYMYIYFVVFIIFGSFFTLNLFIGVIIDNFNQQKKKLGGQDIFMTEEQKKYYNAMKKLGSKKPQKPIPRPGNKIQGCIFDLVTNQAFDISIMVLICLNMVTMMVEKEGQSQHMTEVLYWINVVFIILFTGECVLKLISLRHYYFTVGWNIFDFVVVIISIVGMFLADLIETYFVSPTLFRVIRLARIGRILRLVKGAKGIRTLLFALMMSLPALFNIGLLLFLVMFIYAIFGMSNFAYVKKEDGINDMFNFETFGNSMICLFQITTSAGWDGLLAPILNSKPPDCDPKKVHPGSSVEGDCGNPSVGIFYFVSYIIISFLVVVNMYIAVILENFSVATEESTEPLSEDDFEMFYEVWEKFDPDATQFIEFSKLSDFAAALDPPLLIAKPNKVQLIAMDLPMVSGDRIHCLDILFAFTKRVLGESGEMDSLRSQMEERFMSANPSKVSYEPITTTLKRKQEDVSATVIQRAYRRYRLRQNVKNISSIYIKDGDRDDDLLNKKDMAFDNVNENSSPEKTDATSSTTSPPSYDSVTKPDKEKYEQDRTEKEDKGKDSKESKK
Sequence of Cytochrome P450 3A4 (P08684 whole entry): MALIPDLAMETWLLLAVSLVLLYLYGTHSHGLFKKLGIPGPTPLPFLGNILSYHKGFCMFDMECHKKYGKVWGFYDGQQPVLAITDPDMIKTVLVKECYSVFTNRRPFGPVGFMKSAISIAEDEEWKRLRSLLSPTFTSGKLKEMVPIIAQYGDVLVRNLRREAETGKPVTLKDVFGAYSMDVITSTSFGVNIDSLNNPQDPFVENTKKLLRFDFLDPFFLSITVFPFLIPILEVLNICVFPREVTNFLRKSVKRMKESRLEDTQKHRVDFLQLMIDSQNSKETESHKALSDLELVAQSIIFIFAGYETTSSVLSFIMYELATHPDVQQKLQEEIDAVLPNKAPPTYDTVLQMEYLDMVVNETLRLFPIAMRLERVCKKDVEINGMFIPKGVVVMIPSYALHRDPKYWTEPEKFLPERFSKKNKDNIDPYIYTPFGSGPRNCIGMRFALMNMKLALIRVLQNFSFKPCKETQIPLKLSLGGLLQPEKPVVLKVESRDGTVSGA

Compound | IC50 [1] [nM] | IC50 [2] [nM] | other results
N[C@H]1CC[C@@](CCOc2cc(F)c(S(=O)(=O)Nc3ncns3)cc2F)(c2ccccc2)CC1 | 473 | > 30000 | 
O=S(=O)(Nc1nccs1)c1cc(Cl)c(NCC2CNCCO2)cc1F (racemic) | 69 | > 30000 | IC50 [3]: 20000 nM
N[C@H]1CC[C@@](CCOc2cc(F)c(S(=O)(=O)Nc3ncns3)cc2F)(c2ccc(Cl)cc2)CC1 |  | > 30000 | 
C[C@]1(CCOc2cc(F)c(S(=O)(=O)Nc3ncns3)cc2F)CC[C@H](N)CC1 | 383 | > 30000 | 
O=S(=O)(Nc1nccs1)c1cc(Cl)c(NCC2(CN3CCCC3)CC2)cc1F |  | 5100 | IC50 [3]: 20000 nM; IC50 [4]: 12 nM; IC50 [5]: 51 nM; Papp [6]: 4.7 ×10⁻⁶ cm/s; Papp [7]: 94.9 ×10⁻⁶ cm/s; fraction unbound [8]: 0.2; concentration at 1.25 h [9]: 1200 nM; Cp(f) [10]: 240 nM; concentration at 1.25 h [11]: 1500 nM; Activity [12]: Active
N[C@H]1CC[C@@](CCOc2cc(F)c(S(=O)(=O)Nc3ncns3)cc2Cl)(c2ccccc2)CC1 |  | > 30000 | 
N[C@H]1CC[C@@H](CCNc2cc(F)c(S(=O)(=O)Nc3nccs3)cc2Cl)CC1 |  | 4900 | 
N[C@H]1CC[C@@H](CNc2cc(F)c(S(=O)(=O)Nc3ncns3)cc2Cl)CC1 |  | 2600 | IC50 [3]: 2300 nM
O=S(=O)(Nc1nccs1)c1cc(Cl)c(NCC2CNC2)cc1F | 339 | > 30000 | 
N[C@H]1CC[C@H](CNc2cc(F)c(S(=O)(=O)Nc3nccs3)cc2Cl)CC1 |  | > 30000 | 
O=S(=O)(Nc1ncns1)c1cc(F)c(OCC[C@]2(c3ccccc3)CC[C@H](NC3CC3)CC2)cc1F |  | > 30000 | 
CN[C@H]1CC[C@@](CCOc2cc(F)c(S(=O)(=O)Nc3ncns3)cc2F)(c2ccccc2)CC1 |  | > 30000 | 
O=S(=O)(Nc1nccs1)c1cc(Cl)c(NC[C@H]2CCCNC2)cc1F | 49 | > 30000 | IC50 [3]: 20000 nM
O=S(=O)(Nc1nccs1)c1cc(Cl)c(NC[C@@H]2CCCNC2)cc1F | 57 |  | IC50 [3]: 20000 nM
O=S(=O)(Nc1ncns1)c1cc(F)c(OCC2(c3ccc(Cl)cc3)CCNCC2)cc1F | 900 |  | 
O=S(=O)(Nc1nccs1)c1cc(Cl)c(NCCC2CCNCC2)cc1F |  | > 30000 | 
O=S(=O)(Nc1ncns1)c1cc(F)c(OC[C@@H]2CNCC[C@H]2c2ccc(Cl)cc2)cc1F | 2 |  | 
N[C@H]1CC[C@@](CCNc2cc(F)c(S(=O)(=O)Nc3nccs3)cc2Cl)(c2ccccc2)CC1 |  | > 30000 | IC50 [3]: 9800 nM
O=S(=O)(Nc1ncns1)c1cc(F)c(OCC[C@]2(c3ccccc3)CC[C@@H](NC3CC3)CC2)cc1F |  | > 30000 | 

Compound | IC50 [1] [nM] | IC50 [2] [nM] | other results
C[C@]1(CCOc2cc(F)c(S(=O)(=O)Nc3ncns3)cc2F)CC[C@@H](N)CC1 | 78 | > 30000 | 
O=S(=O)(Nc1nccs1)c1cc(Cl)c(NCC23CCCN2CCC3)cc1F |  |  | Activity [13]: inactive; Activity [14]: Active; Cp(f) [15]: 1270 nM
N[C@H]1CC[C@](CCOc2cc(F)c(S(=O)(=O)Nc3ncns3)cc2Cl)(c2ccccc2)CC1 |  | > 30000 | 
CN1CCC(CCNc2cc(F)c(S(=O)(=O)Nc3nccs3)cc2Cl)CC1 |  | > 30000 | 
O=S(=O)(Nc1nccs1)c1cc(Cl)c(NCCC2CNC2)cc1F |  | > 30000 | 
N[C@H]1CC[C@](CCNc2cc(F)c(S(=O)(=O)Nc3nccs3)cc2Cl)(c2ccccc2)CC1 |  | > 30000 | IC50 [3]: 6700 nM
CN1C(C)(C)CC(Nc2cc(F)c(S(=O)(=O)Nc3nccs3)cc2Cl)CC1(C)C | 27 | > 30000 | IC50 [3]: 20000 nM; IC50 [4]: 17 nM; IC50 [5]: 30 nM; Papp [6]: 2.3 ×10⁻⁶ cm/s; Papp [7]: 24.1 ×10⁻⁶ cm/s; fraction unbound [8]: 0.23; concentration at 1.25 h [9]: 1100 nM; Cp(f) [10]: 280 nM; concentration at 1.25 h [11]: 1500 nM
CC(=O)N1CCCC(CNc2cc(F)c(S(=O)(=O)Nc3nccs3)cc2Cl)C1 (racemic) | 324 | > 30000 | 
O=S(=O)(Nc1nccs1)c1cc(Cl)c(NCCC2CCNC2)cc1F (racemic) | 14 | > 30000 | 
CN[C@H]1CC[C@](CCOc2cc(F)c(S(=O)(=O)Nc3ncns3)cc2F)(c2ccccc2)CC1 |  | > 30000 | 
O=S(=O)(Nc1ncns1)c1cc(Cl)c(NCCC2CCCCN2)cc1F (racemic) | 15 |  | 
N[C@H]1CC[C@](CCOc2cc(F)c(S(=O)(=O)Nc3ncns3)cc2F)(c2ccc(Cl)cc2)CC1 |  | > 30000 | 
O=S(=O)(Nc1ncns1)c1cc(F)c(OCCC2(c3ccc(Cl)cc3)CCNCC2)cc1F | 78 |  | 
N[C@H]1CC[C@](CCOc2cc(F)c(S(=O)(=O)Nc3ncns3)cc2F)(c2ccccc2)CC1 | 15 | > 30000 | 
CN1CCCC(CNc2cc(F)c(S(=O)(=O)Nc3nccs3)cc2Cl)C1 (racemic) | 264 | > 30000 | 
N[C@H]1CC[C@@H](CNc2cc(F)c(S(=O)(=O)Nc3nccs3)cc2Cl)CC1 | 6 | 1900 | IC50 [4]: 4 nM; IC50 [5]: 7.5 nM; IC50 [16]: 12.3 nM; IC50 [17]: 6 nM; Activity [18]: inactive; fraction unbound [8]: 0.08; Cp(f) [19]: 320 nM; IC50 [20]: 9400 nM; Activity [21]: inactive
O=S(=O)(Nc1nccs1)c1cc(Cl)c(NC[C@@H]2CCCN(O)C2)cc1F | 207 |  | 
O=S(=O)(Nc1nccs1)c1cc(Cl)c(NC[C@H]2CCCN(O)C2)cc1F | 186 |  | 
